In the library only some 1.5% were active in any assay of this set; here they are far more common.
CXCR6 inh = blocks human CXCR6 beta-arrestin recruitment | O00574 | CHO-K1 PathHunter CXCR6 beta-arrestin, luminescence | inhibition, % at 20 µM | 360,000 compounds, 0.36% hits; in the data active means inhibition above about 34%, passing the limit was not always enough;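 further: antagonist mode with CXCL16 agonist at 10 nM final; 0% = 10 nM CXCL16 with DMSO and 100% = unstimulated wells without agonist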
Target sequence (O00574 whole entry, looked up): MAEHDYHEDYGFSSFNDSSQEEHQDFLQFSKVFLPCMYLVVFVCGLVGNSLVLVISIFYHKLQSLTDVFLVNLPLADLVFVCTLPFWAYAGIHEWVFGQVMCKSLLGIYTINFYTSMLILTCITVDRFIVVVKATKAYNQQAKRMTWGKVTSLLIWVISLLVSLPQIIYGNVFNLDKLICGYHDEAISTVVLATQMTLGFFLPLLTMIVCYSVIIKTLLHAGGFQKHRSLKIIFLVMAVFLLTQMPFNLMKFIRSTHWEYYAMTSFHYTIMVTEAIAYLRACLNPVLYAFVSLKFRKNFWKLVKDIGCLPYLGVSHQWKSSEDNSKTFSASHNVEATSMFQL
APJ agonist = activates the human apelin receptor APJ | P35414 | CHO-K1 APJ PathHunter beta-arrestin, luminescence; 0% DMSO wells, 100% apelin | activation, % at 20 µM | 330,000 compounds, 0.11% hits | AID 2520;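 active means activation more than six SD over the plate average, tested at 20 µM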;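 further: 0% = DMSO alone and 100% = apelin-13 at 10 nM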
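Assay system: CHO-K1 cells stably expressing ProLink-tagged human APJ and arrestin–beta-gal acceptor. Compound dosing: 20 µM single point, 1% DMSO. Times: 16-18 h seeding, 90 min dark compound exposure, 60 min detection. Detection: beta-gal luminescence. Evaluation: APJ–arrestin association signal. Controls: negative DMSO alone, positive Apelin-13 at 10 nM.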
EBI2 antag = antagonists of human EBI2 receptor | P32249 | 360,000 compounds, 0.81% hits | inhibition, % at 5 µM | AID 651636 | EBI2 beta-arrestin recruitment, luminescence, 7a,25-OHC stimulated; in the data active means inhibition above about 38%;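 further: enzyme fragment complementation signal reports receptor beta-arrestin coupling in cells; 0% = agonist plus DMSO wells and 100% = wells without agonist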
Target sequence (P32249 whole entry, looked up, the tested form may be a part): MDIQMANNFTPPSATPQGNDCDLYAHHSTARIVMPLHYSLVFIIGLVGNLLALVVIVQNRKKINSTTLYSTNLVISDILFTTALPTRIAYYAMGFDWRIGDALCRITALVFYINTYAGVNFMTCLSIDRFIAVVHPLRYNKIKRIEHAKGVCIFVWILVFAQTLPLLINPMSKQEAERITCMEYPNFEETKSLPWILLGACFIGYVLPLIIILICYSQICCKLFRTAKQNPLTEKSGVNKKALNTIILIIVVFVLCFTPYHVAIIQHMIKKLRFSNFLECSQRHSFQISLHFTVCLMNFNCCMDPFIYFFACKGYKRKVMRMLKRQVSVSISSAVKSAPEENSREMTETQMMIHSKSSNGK
CCR6 antag = blocks CCL20-driven beta-arrestin recruitment at human CCR6; P51684; CHO-K1 CCR6 PathHunter beta-arrestin, luminescence, CCL20-stimulated; inhibition, % at 20 µM; 340,000 compounds, 0.49% hits; AID 493098;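 active means compounds whose inhibition of the agonist-driven luminescence signal at 20 µM reaches about 50%, limit read from the data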;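 further: cells stimulated with CCL20 at 14 nM final; plate controls were DMSO with CCL20 for no effect and DMSO without agonist for full effect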
APJ antag = blocks the human apelin receptor APJ; inhibition, % at 20 µM; P35414; CHO-K1 APJ beta-arrestin complementation, luminescence; 330,000 compounds, 0.32% hits; AID 2521;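 active means inhibition above about 40% at 20 µM, limit read from the data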;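 further: cells challenged with 10 nM apelin-13 agonist together with compound; plate controls were apelin-13 plus DMSO wells for no effect and DMSO wells lacking apelin-13 for full effect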
EBI2 antag conf = confirmation of human EBI2 receptor antagonists; shares compounds with EBI2 antag; EBI2 beta-arrestin luminescence, 7a,25-OHC antagonism; inhibition, % at 5 µM; 2,400 compounds, 29% hits; AID 651997;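 active means inhibition of at least 50%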
EBI2 agonist = activates EBI2, counter-screen for EBI2 antagonists. 2,400 tested, under 10 active. EBI2-expressing cells, agonist mode, luminescence, 60 min; 0% vehicle, 100% 7α,25-dihydroxycholesterol control. shares compounds with EBI2 antag. activation, % at 5 µM;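 active means activation of at least 50%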
bGal counter = inhibits E. coli beta-galactosidase, counter-screen for EBI2 antagonists | 2,400 compounds, 1% hits | purified beta-galactosidase, luminescent Galacton Star, 15 min | AID 652176 | shares compounds with EBI2 antag | inhibition, % at 5 µM;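 active means replicate-average signal at least 3 plate SD below neutral wells, shown as high inhibition, flagging enzyme-inhibiting false positives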;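 further: 0% = DMSO wells with enzyme and 100% = wells lacking enzyme; higher means stronger loss of beta-gal luminescence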
An asterisk follows results filed as active.

What do the screens show for `CCN(CC)C(=O)C1=C(C)Nc2ncnn2C1c1cccnc1` (stereo unspecified)?
CXCR6 inh: -1.3; APJ agonist: -1.7; EBI2 antag: 2.8; CCR6 antag: 3.1; APJ antag: 1.0

Results for CC(SC(=S)N(C)Cc1cccs1)C(=O)O (stereo unspecified) ?
CXCR6 inh: -4.3; APJ agonist: 2.8; EBI2 antag: -1.0; CCR6 antag: 9.6; APJ antag: 0.9

How did CC1CCc2c(sc(NC(=O)c3cccn3C)c2C(N)=O)C1 (stereo unspecified) do in these assays?
CXCR6 inh: -9.5; APJ agonist: -0.9; EBI2 antag: -16.7; CCR6 antag: -7.5; APJ antag: 7.2

Results for CN1CCN(C(=O)/C=C/c2ccc([N+](=O)[O-])cc2)CC1 ?
CXCR6 inh: -1.6; APJ agonist: -0.2; EBI2 antag: 22.3; CCR6 antag: 10.1; APJ antag: -4.9

Results for Cc1ccc(NS(=O)(=O)c2cc(C(=O)NCCSc3ccc(C)cc3)ccc2C)cc1 ?
CXCR6 inh: 8.5; APJ agonist: 1.2; EBI2 antag: 44.3*; CCR6 antag: 18.1; APJ antag: -8.5; EBI2 antag conf: 11.4; EBI2 agonist: -1.7; bGal counter: -8.4

Results for Cc1ccc(SCCN2CCN(CC(C)C)CCC2=O)cc1 ?
CXCR6 inh: 4.4; APJ agonist: -4.1; EBI2 antag: 0.2; CCR6 antag: 3.5; APJ antag: 22.2

Results for O=C(c1ccc(Br)o1)N1CCN(c2ccccn2)CC1 ?
CXCR6 inh: 3.4; APJ agonist: 0.5; EBI2 antag: -0.7; CCR6 antag: 10.9; APJ antag: -16.4

Results for CC(=O)Nc1cc(-c2ccc(CO)cc2)cn2c(-c3cccc(C(F)(F)F)c3)cnc12 ?
CXCR6 inh: 5.1; EBI2 antag: 46.3*; EBI2 antag conf: 24.1; EBI2 agonist: -1.2; bGal counter: -8.7

Results for O=C(COc1ccc2ccccc2c1Br)N1CCN(c2ccccn2)CC1 ?
CXCR6 inh: -1.5; APJ agonist: -3.3; EBI2 antag: 52.0*; CCR6 antag: -5.9; APJ antag: -3.8; EBI2 antag conf: 7.2; EBI2 agonist: 1.2; bGal counter: 3.6

Results for Cc1cc(-c2nc(-c3ccncc3)no2)ccc1[N+](=O)[O-] ?
CXCR6 inh: -10.9; APJ agonist: -3.6; EBI2 antag: 2.7; CCR6 antag: -0.1; APJ antag: -5.1

How did O=C(/C=C/c1ccc(Cl)cc1Cl)N1CCN(c2ccccc2[N+](=O)[O-])CC1 do in these assays?
CXCR6 inh: 3.8; APJ agonist: 3.4; EBI2 antag: 82.5*; CCR6 antag: 3.7; APJ antag: -2.6; EBI2 antag conf: 61.7*; EBI2 agonist: 0.8; bGal counter: 3.0

What do the screens show for `C/C(=N\NC(=O)CCn1nnc2ccccc21)c1ccco1`?
CXCR6 inh: -8.7; APJ agonist: 2.9; EBI2 antag: -2.4; CCR6 antag: 3.9; APJ antag: 10.9

Results for CC(C)(C)OC(=O)N(CCc1ccccc1)Cc1ccc(OCc2cccc(NC(=O)/C=C/c3ccccc3)c2)cc1 ?
CXCR6 inh: 5.3; EBI2 antag: 58.9*; CCR6 antag: 2.1; EBI2 antag conf: 15.3; EBI2 agonist: 1.4; bGal counter: 4.9

How did COc1ccc(-c2c(C)nn3c(N4CCN(Cc5ccccc5)CC4)cc(C)nc23)cc1OC do in these assays?
CXCR6 inh: -0.9; APJ agonist: -1.0; EBI2 antag: -7.1; CCR6 antag: -6.6; APJ antag: 9.5

Results for COc1ccc(C(=O)/C=C/C(=O)N(Cc2ccccc2)C(C(=O)NC2CCCCC2)c2ccncc2)c(O)c1 (stereo unspecified) ?
CXCR6 inh: 13.2; APJ agonist: -5.5; EBI2 antag: 7.7; CCR6 antag: 3.6; APJ antag: 9.1

What do the screens show for `CCOC(=O)N1CCN(C(=S)NC(=O)/C=C/c2ccc(C)cc2)CC1`?
CXCR6 inh: -0.7; APJ agonist: -7.4; EBI2 antag: 83.3*; CCR6 antag: 11.7; APJ antag: 10.2; EBI2 antag conf: 48.4; EBI2 agonist: 0.1; bGal counter: 7.4

Results for Cc1ccc(NC(=O)c2ccc(S(=O)(=O)N3CCCCC3)cc2)cc1 ?
CXCR6 inh: -0.9; APJ agonist: -2.3; EBI2 antag: 44.6*; CCR6 antag: 1.1; APJ antag: 4.4; EBI2 antag conf: 41.8; EBI2 agonist: 1.3; bGal counter: -1.3

What do the screens show for `O=C(COc1ccc(F)cc1)N1CCC(c2ccccc2)C1` (stereo unspecified)?
CXCR6 inh: 2.0; APJ agonist: -5.5; EBI2 antag: 56.7*; CCR6 antag: -13.7; APJ antag: 7.4; EBI2 antag conf: 27.1; EBI2 agonist: -0.3; bGal counter: 3.3

Results for O=C1C=C(c2ccc(O)cc2)C[C@@H](c2ccc3c(c2)OCO3)C1 ?
CXCR6 inh: 6.5; APJ agonist: -3.2; EBI2 antag: 15.7; CCR6 antag: 17.8; APJ antag: 0.3

What do the screens show for `CCN(CC)CCN(Cc1cc2cc3c(cc2[nH]c1=O)OCO3)C(=S)NC`?
CXCR6 inh: -0.6; APJ agonist: -3.7; EBI2 antag: -0.1; CCR6 antag: 3.4; APJ antag: 8.9

What do the screens show for `O=C1C=C(/C=C/C2C=CC=CC2)C[C@@H](c2ccc(Cl)cc2)C1` (stereo partly specified)?
CXCR6 inh: -1.6; APJ agonist: -4.3; EBI2 antag: 47.6*; CCR6 antag: 6.5; APJ antag: -11.6; EBI2 antag conf: 25.4; EBI2 agonist: -1.6; bGal counter: -7.8

Results for COc1ccc(CCC(=O)N2CCN(S(=O)(=O)c3ccc(C)cc3)CC2)cc1 ?
CXCR6 inh: -3.1; APJ agonist: -3.2; EBI2 antag: 49.4*; CCR6 antag: 8.3; APJ antag: 8.9; EBI2 antag conf: 21.2; EBI2 agonist: 0.5; bGal counter: 3.9

Results for CC(=O)Nc1cc(-c2ccccc2Cl)cn2c(-c3ccc(S(C)(=O)=O)cc3)cnc12 ?
CXCR6 inh: 12.3; EBI2 antag: 54.7*; EBI2 antag conf: 25.2; EBI2 agonist: 2.2; bGal counter: 3.4

What do the screens show for `C=CCOc1ccc(/C=C2\SC(N3CCCCC3)=NC2=O)cc1`?
CXCR6 inh: -3.4; APJ agonist: -4.6; EBI2 antag: 57.0*; CCR6 antag: 14.3; APJ antag: 2.4; EBI2 antag conf: 43.4; EBI2 agonist: 1.3; bGal counter: 9.4

What do the screens show for `CN1CCC(C(=O)C(=O)O)C1=O` (stereo unspecified)?
CXCR6 inh: 0.8; EBI2 antag: 8.3; CCR6 antag: 3.1
